Results taken from ChEMBL document CHEMBL3352380, “Development of benzo[d]oxazol-2(3H)-ones derivatives as novel inhibitors of Mycobacterium tuberculosis InhA” (Bioorg Med Chem, 2014).
Values after ≈ are worked out from the molar mass of the structure shown.

Tests used:
[1] = target: T1, Enoyl-[acyl-carrier-protein] reductase [NADH] (Mycobacterium tuberculosis) (UniProt P9WGR1); assay: Inhibition of Mycobacterium tuberculosis recombinant His6-tagged InhA expressed in Escherichia coli BL21(DE3) using 2-trans-decenoyl-CoA as substrate at 10 uM incubated for 2 hrs prior to substrate addition by spectrophotometry
T1 sequence (whole entry): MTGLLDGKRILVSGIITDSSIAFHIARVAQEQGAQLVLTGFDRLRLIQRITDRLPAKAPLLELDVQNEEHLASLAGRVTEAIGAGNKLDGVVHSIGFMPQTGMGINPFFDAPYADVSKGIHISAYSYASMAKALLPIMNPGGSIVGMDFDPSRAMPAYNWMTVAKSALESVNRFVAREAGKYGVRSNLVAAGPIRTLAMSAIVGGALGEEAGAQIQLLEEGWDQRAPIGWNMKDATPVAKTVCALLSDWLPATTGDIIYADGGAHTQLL
Summary of the method: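 His6-InhA expressed in E. coli BL21(DE3) with 0.1 mM IPTG at 18 °C and purified on Ni-NTA. 70 nM enzyme pre-incubated 2 h with inhibitor at 10 µM in 30 mM PIPES, 150 mM NaCl, pH 6.8, 0.5% DMSO, 25 °C. Reaction started with DD-CoA plus NADH and followed at 340 nm. Initial velocity compared with a no-ligand control; triplicate.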

[2] = tested on: Mycobacterium tuberculosis; assay: Antimicrobial activity against Mycobacterium tuberculosis H37Rv ATCC 27294 after 28 days by two-fold agar dilution method; assay type: functional; details: H37Rv ATCC 27294, 672 h
Summary of the method: (§1)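 Two-fold serial dilutions in Middlebrook 7H11 agar with OADC supplement, final 50 to 0.78 µg/mL. Inoculum from fresh 7H11/OADC slants, adjusted to 1 mg/mL wet weight in 0.05% Tween 80 saline and diluted 10^-2 (~10^7 cfu/mL), spotted onto drug-containing agar tubes. Incubated at 37 °C; MIC is the lowest concentration inhibiting growth, read at 28 days.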

[3] = tested on: Mycobacterium tuberculosis; assay: Antimicrobial activity against Mycobacterium tuberculosis H37Rv ATCC 27294 after 28 days by two-fold agar dilution method in presence of verapamil; assay type: functional; details: H37Rv ATCC 27294, 672 h; summary of the method: as §1
[4] = tested on: Mycobacterium tuberculosis; assay: Antimicrobial activity against Mycobacterium tuberculosis H37Rv ATCC 27294 after 28 days by two-fold agar dilution method in presence of piperine; assay type: functional; details: H37Rv ATCC 27294, 672 h; summary of the method: as §1
[5] = Cytotoxicity against mouse RAW264.7 cells at 100 uM after 72 hrs by MTT assay; assay type: cell-based; details: read-out: INH
Summary of the method: (§2)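 RAW 264.7 macrophages exposed to compound for 72 h. Viability read as MTT conversion to formazan with a non-radioactive cell proliferation kit, reported as percentage growth inhibition.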

[6] = Cytotoxicity against mouse RAW264.7 cells at 50 uM after 72 hrs by MTT assay; assay type: cell-based; details: read-out: INH; summary of the method: as §2
[7] = target: T2, Enoyl-[acyl-carrier-protein] reductase [NADH] (Mycobacterium tuberculosis, UniProt P9WGR1); assay: Inhibition of Mycobacterium tuberculosis recombinant His6-tagged InhA expressed in Escherichia coli BL21(DE3) using 2-trans-decenoyl-CoA as substrate incubated for 2 hrs prior to substrate addition by spectrophotometry
T2 sequence (P9WGR1 whole entry): T1 sequence (whole entry)

| SMILES | inhibition [1] | MIC [2] | MIC [3] | MIC [4] | cytotoxicity at 72 h, 100 µM [5] | cytotoxicity at 72 h, 50 µM [6] | IC50 [7] |
| --- | --- | --- | --- | --- | --- | --- | --- |
| O=C(Cn1c(=O)oc2cc(Cl)ccc21)Nc1cc(C(F)(F)F)ccc1Cl | 40.1% | 61.7 µM (≈ 25 µg/mL) | 15.4 µM | 15.4 µM | 12.1% | 1.61% |  |
| CC[C@@H](CO)NCCN[C@@H](CC)CO [ETHAMBUTOL] |  | 7.64 µM (≈ 1.56 µg/mL) |  |  |  |  |  |
| O=C(Cn1c(=O)oc2ccccc21)NCc1cccs1 | 26.1% | 21.7 µM (≈ 6.25 µg/mL) | 10.8 µM | 5.41 µM | 49.1% | 23.4% |  |
| CC1COc2c(N3CCN(C)CC3)c(F)cc3c(=O)c(C(=O)O)cn1c23 (centres undefined) [OFLOXACIN] |  | 2.16 µM (≈ 0.781 µg/mL) |  |  |  |  |  |
| CO[C@H]1/C=C/O[C@@]2(C)Oc3c(C)c(O)c4c(O)c(c(/C=N/N5CCN(C)CC5)c(O)c4c3C2=O)NC(=O)/C(C)=C\C=C\[C@H](C)[C@H](O)[C@@H](C)[C@@H](O)[C@@H](C)[C@H](OC(C)=O)[C@@H]1C [RIFAMPIN] |  | 0.15 µM (≈ 0.123 µg/mL) |  |  |  |  |  |
| O=C(Cn1c(=O)oc2ccccc21)Nc1ncc([N+](=O)[O-])s1 | 48.1% | 78 µM (≈ 25 µg/mL) | 39 µM | 19.5 µM | 44.6% | 25% |  |
| O=C(Cn1c(=O)oc2cc([N+](=O)[O-])ccc21)Nc1nc2ccccc2s1 | 60.8% | 33.8 µM (≈ 12.5 µg/mL) | 33.8 µM | 33.8 µM | 56.1% | 22.7% | 7.62 µM |
| O=C(Cn1c(=O)oc2cc(Cl)ccc21)NCc1ccccn1 | 43.1% | 39.3 µM (≈ 12.5 µg/mL) | 4.91 µM | 4.91 µM | 40% | 36.1% |  |
| O=C(Cn1c(=O)oc2cc(Cl)ccc21)NCc1cccs1 | 45.6% | 38.7 µM (≈ 12.5 µg/mL) | 9.64 µM | 9.64 µM | 53.6% | 20.3% |  |
| O=C(Cn1c(=O)oc2cc([N+](=O)[O-])ccc21)Nc1ccccc1 | 46.1% | 79.8 µM (≈ 25 µg/mL) | 19.9 µM | 9.97 µM | 26.4% | 18% |  |
| O=C(Cn1c(=O)oc2cc([N+](=O)[O-])ccc21)Nc1cc(C(F)(F)F)ccc1Cl | 32.2% | 60.1 µM (≈ 25 µg/mL) | 15 µM | 30.1 µM | 31.6% | 12.8% |  |
| O=C(Cn1c(=O)oc2ccccc21)Nc1nc2ccc([N+](=O)[O-])cc2s1 | 45.1% | 33.8 µM (≈ 12.5 µg/mL) | 8.43 µM | 4.21 µM | 19.2% | 12.4% |  |
| O=C(Cn1c(=O)oc2ccccc21)NCc1ccccn1 | 42.2% | 88.2 µM (≈ 25 µg/mL) | 22.1 µM | 44.1 µM | 38.7% | 37.3% |  |
| O=C(Cn1c(=O)oc2cc([N+](=O)[O-])ccc21)NCc1ccco1 | 36.9% | 78.8 µM (≈ 25 µg/mL) | 39.4 µM | 39.4 µM | 60.1% | 26.8% |  |
| O=C(Cn1c(=O)oc2cc([N+](=O)[O-])ccc21)NCc1cccs1 | 35.7% | 18.8 µM (≈ 6.25 µg/mL) | 18.8 µM | 18.8 µM | 41% | 36.5% |  |
| O=C(Cn1c(=O)oc2cc(Cl)ccc21)NCc1ccco1 | 47.5% | 40.8 µM (≈ 12.5 µg/mL) | 20.4 µM | 10.2 µM | 50.3% | 27.8% |  |
| O=C(Cn1c(=O)oc2ccccc21)Nc1cc(Cl)ccc1Cl | 19.5% |  |  |  |  |  | 22.1 µM |
| O=C(Cn1c(=O)oc2ccccc21)Nc1cccc(Cl)c1 | 17% |  |  |  |  |  | > 25 µM |
| O=C(Cn1c(=O)oc2ccccc21)Nc1cc(C(F)(F)F)ccc1Cl | 26.8% | 67.4 µM (≈ 25 µg/mL) | 33.7 µM | 16.9 µM | 15.4% | 12.3% |  |
| O=C(Cn1c(=O)oc2ccccc21)Nc1ccc(Cl)c(Cl)c1 | 16.5% |  |  |  |  |  | > 25 µM |
| O=C(Cn1c(=O)oc2cc([N+](=O)[O-])ccc21)Nc1ccccn1 | 15.6% | 39.8 µM (≈ 12.5 µg/mL) | 19.9 µM | 9.94 µM | 47.3% | 38.6% |  |
| NNC(=O)c1ccncc1 [ISONIAZID] |  | 0.72 µM (≈ 0.0987 µg/mL) |  |  |  |  |  |
| O=C(Cn1c(=O)oc2ccccc21)NCc1ccco1 | 30.1% | 22.9 µM (≈ 6.25 µg/mL) | 22.9 µM | 22.9 µM | 33.8% | 32.8% |  |
| O=C(Cn1c(=O)oc2cc([N+](=O)[O-])ccc21)Nc1nc2ccc([N+](=O)[O-])cc2s1 | 51.7% | 15 µM (≈ 6.25 µg/mL) | 3.75 µM | 3.75 µM | 39% | 14.8% |  |
| O=C(Cn1c(=O)oc2cc(Cl)ccc21)Nc1nc2ccc([N+](=O)[O-])cc2s1 | 48.6% | 30.9 µM (≈ 12.5 µg/mL) | 7.72 µM | 7.72 µM | 14.2% | 12.5% |  |
| O=C(Cn1c(=O)oc2cc(Cl)ccc21)Nc1ccccn1 | 51.6% | 82.3 µM (≈ 25 µg/mL) | 10.3 µM | 10.3 µM | 43.7% | 33% |  |
| O=C(Cn1c(=O)oc2ccccc21)Nc1ccccc1 | 32.4% | 46.6 µM (≈ 12.5 µg/mL) | 23.3 µM | 23.3 µM | 39.8% | 35.1% |  |
| O=C(Cn1c(=O)oc2ccccc21)Nc1ccccn1 | 26.1% | 46.4 µM (≈ 12.5 µg/mL) | 4.64 µM | 9.28 µM | 28.4% | 20.2% |  |
| O=C(Cn1c(=O)oc2cc(Cl)ccc21)Nc1ccccc1 | 28.2% | 82.6 µM (≈ 25 µg/mL) | 20.6 µM | 41.3 µM | 20.2% | 15.8% |  |
| O=C(Cn1c(=O)oc2ccccc21)Nc1nc2ccccc2s1 | 42.1% | 19.2 µM (≈ 6.25 µg/mL) | 9.6 µM | 9.6 µM | 59.6% | 43.5% |  |
